This is an account of results in publication PMC3361640 (Insect Biochemistry and Molecular Biology, 2012).

Assay [1] deals with AmOr11. Conditions: AmOr11, Xenopus assay; ref Wanner et al., 2007; cited from earlier work.
For assay [2], the system named is McOr5. The assay is described as follows: McOr5 co-expressed with Orco. Type of assay: cell-based, Megacyllene caryae. Conditions: McOr5, odorant at 30 µM applied 20 s. The gist of the method: (§1)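 Defolliculated Xenopus laevis oocytes (collagenase B, 2 h, room temperature) were co-injected with receptor and Orco (McOr1) cRNA and incubated 3–7 d. Two-electrode voltage clamp was run at −70 mV with 3 M KCl electrodes (0.2–2.0 MΩ) in ND96. Pheromone components and isomers, diluted in ND96, were applied at 30 µM for 20 s at 1.6 ml/min. Currents were filtered at 20 Hz and sampled at 100 Hz.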

Assay [3] relates to McOr20. The assay can be described thus: McOr20 co-expressed with Orco. Type of assay: cell-based, Megacyllene caryae. Conditions: for Current response of receptor in separate screen: McOr20, odorant at 100 µM, data not shown; for Current response of receptor in screen: McOr20, odorant at 30 µM applied 20 s.
Assay [4] has as its system BmOr 1. To be noted: ref Nakagawa et al., 2005; cited from earlier work.
Assay [5] concerns Megacyllene caryae adults. Conditions: adult M. caryae, field; ref Mitchell, 2012; cited from earlier work.
In assay [6] the test system is McOr3. The assay is described as follows: McOr3 co-expressed with Orco. To be noted: McOr3, odorant at 30 µM applied 20 s. The format is cell-based, Megacyllene caryae. In a few lines:
as §1

The subject of assay [7] is BmOr3. To be noted: ref Nakagawa et al., 2005; cited from earlier work.

Regarding `CC(=O)CCCCCC=CC(=O)O` [9-oxo-2-decenoic acid], the concentration giving a half-maximal response (EC50) (as a rule, the concentration that produces a half-maximal response) in assay [1] was 280 nM.
For `OCCc1ccccc1` [2-phenylethanol], the “Current response of receptor in screen” value in assay [2] is listed as “sensitive”.
`CCC[C@H](O)[C@@H](C)O` [(2R,3S)-2,3-hexanediol]: the “Current response of receptor in separate screen” value in assay [3] was “responded”.
In the case of `CCC/C=C\C=C\CCCCCCCCCO` [bombykol], in assay [4], the EC50 was 1500 nM.
`CCC[C@H](O)[C@H](C)O` [(2S,3S)-2,3-hexanediol]: the “Current response of receptor in separate screen” value in assay [3] is on record as “responded”.
Turning to `CCC[C@@H](O)[C@H](C)O` [(2S,3R)-2,3-hexanediol], in assay [3], the “Current response of receptor in screen” value was “sensitive”.
In the case of `CC(C)=CCCC(C)=CC=O` (mixture of isomers) [Citral, citral], in assay [5], the Attraction of beetles result was “attracts males and females in similar numbers”.
As for `CC[C@H](C)CO` [(S)-methylbutan-1-ol, (S)-2-methylbutan-1-ol], the “Current response of receptor in screen” value in assay [6] is reported as “responded with high sensitivity”.
In the case of `CCC/C=C\C=C\CCCCCCCCC=O` [bombykal], the EC50 in assay [7] is 260 nM.
In the case of `CCC[C@@H](O)C(C)=O` [(R)-3-hydroxyhexan-2-one], in assay [3], the “Current response of receptor in screen” value is “sensitive”.
